What all share (type): organism-based
Holding throughout (settings): in vivo, icv_or_intrathecal

Data set [1] in a line: Toxicity in ddY mouse assessed as death time at 4.4 nmol dosed via intracerebroventricular injection. Put shortly:
(§1)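 Male ddY mice (11−13 g, 3 weeks old), three per compound. Doses, quantified by LC-MS against a weighed standard, were given in 10 μL water, injected slowly over 5 s into the ventricle: 2 mm lateral to the skull midline, 3 mm rostral to the anterior ear-base line, 3 mm deep. Water served as vehicle control. Death time and behavioural symptoms were recorded.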

Data set [2] is described as follows: Toxicity in ddY mouse assessed as induction of adverse symptoms at 4.4 nmol dosed via intracerebroventricular injection. Put shortly:
as §1

Data set [3] is described as follows: Toxicity in ddY mouse assessed as death time at 2.2 nmol dosed via intracerebroventricular injection. The method in brief: as §1
A short description of data set [4]: Toxicity in ddY mouse assessed as induction of adverse symptoms at 2.2 nmol dosed via intracerebroventricular injection. Put shortly:
as §1

Data set [5] is described as follows: Toxicity in ddY mouse assessed as induction of scratching at 2.2 nmol dosed via intracerebroventricular injection. Put shortly: as §1
Data set [6] in a line: Toxicity in ddY mouse assessed as induction of spasms at 2.2 nmol dosed via intracerebroventricular injection. The method in brief:
as §1

Data set [7] is described as follows: Toxicity in ddY mouse assessed as induction of sudden jumping at 2.2 nmol dosed via intracerebroventricular injection. Put shortly: as §1
Data set [8] is described as follows: Toxicity in ddY mouse assessed as death time at 1.1 nmol dosed via intracerebroventricular injection. Put shortly:
as §1

Data set [9] can be described thus: Toxicity in ddY mouse assessed as induction of scratching at 1.1 nmol dosed via intracerebroventricular injection. The method in brief:
as §1

The nature of data set [10]: Toxicity in ddY mouse assessed as induction of spasms at 1.1 nmol dosed via intracerebroventricular injection. The method in brief: as §1
Data set [11] can be described thus: Toxicity in ddY mouse assessed as induction of sudden jumping at 1.1 nmol dosed via intracerebroventricular injection. Put shortly:
as §1

Consider `CC(C)=CCN[C@H](C(=O)O)[C@H](O)CC(=O)O` (relative stereo), for which the Activity result in [1] and in [2] was “Non-Toxic” each time.

`CC(C)=CCN[C@@H](CCC(=O)O)C(=O)O`: the Activity result in data set [1] and in [2] was “Non-Toxic” throughout.

Take `C=C(C)[C@]1(O)CN[C@H](C(=O)O)[C@H]1CC(=O)O`: the Activity entry in data set [3] and in data set [4] was “Non-Toxic” each time.

Regarding `C=C(C)[C@@]1(O)CN[C@H](C(=O)O)[C@H]1CC(=O)O`, the Activity result in [3] is “Non-Toxic”; in [5] it was “Toxic”; in [6] it was “Toxic”; in [7], “Toxic”.

For the compound `C=C(C)[C@H]1CN[C@H](C(=O)O)[C@H]1CC(=O)O` [KAINIC ACID], the Time in data set [8] is 15 to 30 min. Further, the Activity result in data set [9], in data set [10] and in [11] was “Toxic” in each case.

Source of the values: ChEMBL document CHEMBL4392869, “Possible Biosynthetic Products and Metabolites of Kainic Acid from the Red Alga Digenea simplex and Their Biological Activity” (J Nat Prod, 2019).
